This is a sample that favours compounds with a hit; in the whole collection about 4.7% have one here.
ADAM10 inh: human ADAM10 inhibitors, primary screen, biochemical, QFRET, HTS; Disintegrin and metalloproteinase domain-containing protein 10 (Homo sapiens), O14672; recombinant ADAM10, EDANS/DABCYL FRET peptide cleavage, 3 h; inhibition, % at 7 µM; 370,000 tested, 0.62% active; AID 720582, 2013;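 active = inhibition above a per-campaign cutoff equal to the mean of compounds falling between control-based bounds plus 3 SD, cut at about 20% in these data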
Target sequence (O14672 214-748 limits assumed): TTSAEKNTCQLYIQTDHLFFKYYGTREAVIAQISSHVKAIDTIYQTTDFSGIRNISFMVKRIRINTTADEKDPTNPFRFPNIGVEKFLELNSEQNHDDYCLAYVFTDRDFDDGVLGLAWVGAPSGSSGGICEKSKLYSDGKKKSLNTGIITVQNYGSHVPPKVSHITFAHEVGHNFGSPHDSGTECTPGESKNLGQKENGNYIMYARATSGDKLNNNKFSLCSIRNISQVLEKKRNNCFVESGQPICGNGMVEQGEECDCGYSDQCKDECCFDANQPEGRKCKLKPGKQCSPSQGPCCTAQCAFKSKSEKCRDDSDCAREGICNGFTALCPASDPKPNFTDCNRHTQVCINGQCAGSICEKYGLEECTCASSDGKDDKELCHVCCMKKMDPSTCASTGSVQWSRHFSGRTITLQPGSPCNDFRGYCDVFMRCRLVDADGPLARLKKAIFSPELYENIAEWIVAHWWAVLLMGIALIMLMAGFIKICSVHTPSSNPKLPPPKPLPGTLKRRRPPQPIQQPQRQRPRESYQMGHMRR
MPTP inh: mitochondrial permeability transition pore inhibitors, primary screen, biochemical, isolated mouse mitochondria, absorbance; 360,000 tested, 1.4% active; inhibition, % at 10 µM; Ca2+ swelling absorbance, 30 min;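 active = inhibition of 50% or more, scaled per plate between neutral and stimulator controls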
ADAM17 inh: ADAM17 inhibitors, primary screen, biochemical, QFRET | recombinant ADAM17, EDANS/DABCYL FRET peptide cleavage | inhibition, % at 6.95 µM | 370,000 tested, 0.83% active;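 active = inhibition above the mean of compounds lying between control limits plus 3 SD, set per campaign, cut at about 8.5% in these data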
GRIN3A LBD mod: binders of NR3A ligand-binding domain, primary screen, biophysical, differential scanning fluorimetry, uHTS | 340,000 tested, 2.5% active | Tm shift relative to glycine control, % at 25 µM | AID 1259313, 2017 | NR3A LBD differential scanning fluorimetry, Tm shift; 0% = protein alone, 100% = glycine-bound protein | Glutamate receptor ionotropic, NMDA 3A (GRIN3A) ligand-binding domain;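 active = melting temperature shift of at least 10% of the positive control shift, at one fixed dose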
SKN-1 inh: suppressors of acrylamide-induced Pgst-4::GFP reporter in worms, primary screen, SKN-1 inhibitor project, whole organism, uHTS, GFP/RFP fluorescence ratio, strain VP596 | C. elegans VP596 Pgst-4::GFP/RFP ratio, 24 h | inhibition, % at 21.8 µM | AID 624304, 2012 | 360,000 tested, 0.49% active;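 active = interference check ratio from 0.5 to 1.5 plus GFP to RFP signal ratio inhibition reaching or exceeding a fixed threshold, cut at about 30% in these data, passing the limit was not always enough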
MT1-MMP act inh: blockers of MT1-MMP proenzyme processing, primary screen, HT1080 RFP-PRO-GFP cells, GFP/RFP fluorescence; Matrix metalloproteinase-14 (Homo sapiens), P50281; GFP/RFP ratio fluorescence, overnight; percent of plate control window, DMSO zero; GFP/RFP ratio change, % at 20 µM; 360,000 tested, 0.061% active; AID 651647, 2012;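 active = GFP/RFP ratio change of at least 30% with cell ATP level not reduced by more than half and red fluorescence within 50% of control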
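system = RFP-PRO-GFP reporter HT1080 cells | dosing = 20 µM single dose, 1% DMSO | timing = overnight cell settling, then overnight compound exposure, 37 °C, 5% CO2 | read-out basis = GFP/RFP fluorescence ratio | controls = DMSO and RFP-L50D-GFP cell wells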
ADAM10 ctr: ADAM10 inhibitors, counter-screen for ADAM17 exosite inhibitor project, biochemical, FRET, human ADAM10; shares compounds with ADAM17 inh; recombinant ADAM10, EDANS/DABCYL FRET peptide cleavage, 3 h; inhibition, % at 6.95 µM; 2,900 tested, 47% active;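 active = mean inhibition over the triplicate runs exceeds the activity threshold set in the earlier primary screen, cut at about 20% in these data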
ADAM17 confirm: ADAM17 inhibitors, hit retest, confirmation, biochemical, QFRET peptide cleavage; shares compounds with ADAM17 inh; recombinant ADAM17, EDANS/DABCYL QFRET peptide cleavage; AID 743257, 2014; inhibition, % at 6.95 µM; 2,900 tested, 65% active;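 active = mean inhibition across replicates above the hit cutoff set in the primary screen, cut at about 8.5% in these data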
A number is an active result; i = inactive; nt = not tested or not shown.

SMILES	ADAM10 inh	MPTP inh	ADAM17 inh	GRIN3A LBD mod	SKN-1 inh	MT1-MMP act inh	ADAM10 ctr	ADAM17 confirm
CCC(=O)N(Cc1ccccc1)c1ccccc1C(=O)Nc1cc(OC)ccc1OC	i	nt	i	nt	nt	nt	nt	nt
COc1cc(/C=N/n2c(-c3ccc4c(c3)NC(=O)CO4)csc2=Nc2cccc(C)c2)ccc1O	i	i	9.3	i	i	i	i	9.8
CCC(=O)c1ccc(OCC(=O)OCC(=O)NC2CCCCCCC2)cc1	i	i	9.5	i	i	i	i	8.8
NS(=O)(=O)c1ccc(CCNC(=O)c2cccnc2)cc1	i	i	i	i	i	i	nt	nt
COC(=O)[C@]12C[C@H](CC(=O)NCc3ccc(C)o3)C(=O)N(Cc3ccccc3)C1=C[C@H](C1CCCC1)O[C@@H]2C	i	nt	12.3	nt	nt	nt	i	i
CC(C)C[C@H]1CNC(=S)N1C[C@H]1CCCN1C[C@H](Cc1ccccc1)N1C[C@H](Cc2ccc(O)cc2)N(CCc2ccccc2)C1=S	i	i	9.5	nt	i	i	i	9.5
Cc1ccc(-c2nc(CSCC(=O)N3CCN(c4ccccn4)CC3)c(C)o2)cc1	i	i	i	i	i	i	nt	nt
COCc1ccc(C(=O)N2CCCC(N3CCN(c4ccccc4C)CC3)C2)s1 (configuration not stated)	i	i	i	i	i	i	nt	nt
CC(C)c1ccc(S(=O)(=O)N2CCN(C(=S)NCc3ccco3)CC2)cc1	i	i	9.5	i	i	i	28	17
COc1cccc(-c2nnc(SCC(=O)Nc3ccc(Oc4ccccc4)cc3)n2Cc2ccco2)c1	i	nt	9.1	nt	nt	nt	27	16
Cc1c(Cl)cccc1NC(=S)/C(=C(\[O-])c1ccc(Cl)s1)[n+]1ccccc1	i	i	9.6	i	i	i	i	i
Oc1ccc(C[C@H]2CNC(=S)N2CC2CCCN2C[C@H](Cc2ccccc2)N2C[C@H](Cc3ccc(O)cc3)N(CCc3ccccc3)C2=S)cc1 (some centres not stated)	i	i	10	31	i	i	44	22
CN(CC(=O)Nc1cccc(F)c1)C(=O)c1cn(-c2ccccc2)nc1-c1ccc(Cl)cc1	i	i	9.4	27	i	i	28	17
CN(c1ccccc1)S(=O)(=O)c1cccc(C(=O)Nc2cccc(C(=O)NC3CC3)c2)c1	i	i	9.2	i	i	i	i	i
CN(C(=O)c1cccc(C(=O)N(C)c2ccccc2)c1)c1ccccc1	i	i	i	i	i	i	nt	nt
C/C(CC(=O)Nc1ccc(OCc2ccccc2)cc1)=N\NC(=O)C(=O)Nc1cccc(C)c1	i	i	11	i	i	i	i	i
CCCC#Cc1ccc2c(c1)O[C@H](CN(C)S(=O)(=O)c1cccc(OC)c1)[C@H](C)CN([C@H](C)CO)S2(=O)=O	i	i	9.6	nt	i	i	25	13
CC(CNc1ccc(Cl)cc1)(CNc1ccc(Cl)cc1)[N+](=O)[O-]	i	i	9.9	25	i	i	25	i

Screens deposited in PubChem BioAssay by several laboratories.
